Experimental data as given in ChEMBL document CHEMBL1152863, “Synthesis, HIV-RT inhibitory activity and SAR of 1-benzyl-1H-1,2,3-triazole derivatives of carbohydrates” (Eur J Med Chem, 2009).

How the values were obtained:
[1] = molecular target: Human immunodeficiency virus type 1 reverse transcriptase (Human immunodeficiency virus 1) (UniProt Q72547); assay: Inhibition of polymerase activity of HIV1 recombinant reverse transcriptase expressed in Escherichia coli at 50 uM
How it was run: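 Single-concentration test: compounds at 50 on recombinant HIV-1 RT (66 kDa, E. coli-expressed from pUC12N, Sephadex G-25 fraction) polymerase activity. 50 mM Tris-HCl pH 7.8, 6 mM MgCl2, 1 mM DTT, 50 mM KCl, dTTP with [3H]dTTP, poly(rA)·oligo(dT) template-primer, 1 U enzyme; 30 min at 37 °C; TCA precipitation onto filters, incorporated 3H by scintillation counting.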

[2] = molecular target: Human immunodeficiency virus type 1 reverse transcriptase (Human immunodeficiency virus 1, UniProt Q72547); assay: Inhibition of polymerase activity of HIV1 recombinant reverse transcriptase expressed in Escherichia coli
How it was run: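 Recombinant HIV-1 RT (66 kDa) expressed in E. coli from plasmid pUC12N, partly purified by Sephadex G-25; compounds tested at different concentrations (0.01-50). Reaction: 50 mM Tris-HCl pH 7.8, 6 mM MgCl2, 1 mM DTT, 50 mM KCl, dTTP plus [3H]dTTP, poly(rA)·oligo(dT), 1 U enzyme; 37 °C, 30 min; stopped with ice-cold 5% TCA/pyrophosphate, filter-collected, 3H counted by scintillation.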

[3] = Cytotoxicity against african green monkey Vero cells after 72 hrs by MTT assay; assay type: cell-based; conditions: chlorocebus sabaeus
How it was run: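 Vero cells grown in DMEM with 5% FBS, penicillin/streptomycin, 37 °C, 5% CO2; monolayers of about 10^4 cells exposed to several compound concentrations for 72 h. MTT solution (1 mg/mL) then added to assess viability. CC50 obtained by linear regression of dose-response curves; duplicates, at least three independent experiments.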

| SMILES | inhibition [1] [%] | IC50 [2] [µM] | CC50 at 72 h [3] [µM] |
| --- | --- | --- | --- |
| Cc1c(C(=O)OC[C@H]2O[C@H](O)[C@H](O)[C@@H](O)[C@H]2O)nnn1Cc1ccccc1 | 45.6 | – | 25600 |
| Cc1c(C(=O)OC[C@@]23OC[C@H]4OC(C)(C)O[C@H]4[C@@H]2OC(C)(C)O3)nnn1Cc1ccccc1 | 47.9 | – | 3380 |
| Cc1c(C(=O)O[C@H]2[C@H](O)[C@H](O)CO[C@]2(O)CO)nnn1Cc1ccccc1 | 45.6 | – | 649 |
| Cc1c(C(=O)O[C@H]2[C@H](O)[C@@H](CO)OC(O)[C@@H]2O)nnn1Cc1ccccc1 (some centres not stated) | 35.9 | – | 1800 |
| Cc1cn([C@H]2C[C@H](N=[N+]=[N-])[C@@H](CO)O2)c(=O)[nH]c1=O [ZIDOVUDINE] | – | – | 126 |
| Cc1c(C(=O)O[C@@H]2[C@H]3OC(C)(C)O[C@H]3O[C@@H]2[C@H]2COC(C)(C)O2)nnn1Cc1ccccc1 | 64.7 | 5 | 208 |

The next lines start with results.

| inhibition [1] [%] | IC50 [2] [µM] | SMILES | CC50 at 72 h [3] [µM] |
| --- | --- | --- | --- |
| 63.6 | 2.2 | CO[C@@H]1O[C@H](COC(=O)c2nnn(Cc3ccccc3)c2C)[C@H]2OC(C)(C)O[C@@H]12 | 837 |
| 43.5 | – | Cc1c(C(=O)O[C@H]2[C@@H]3OC(C)(C)O[C@@H]3CO[C@]23COC(C)(C)O3)nnn1Cc1ccccc1 | 2750 |
| 14 | – | Cc1c(C(=O)O[C@H]2[C@@H](O)[C@H](O)O[C@H](CO)[C@H]2O)nnn1Cc1ccccc1 | 1440 |
| 65.4 | 1.98 | Cc1c(C(=O)OC[C@H]2O[C@@H]3OC(C)(C)O[C@@H]3[C@H]2OCc2ccccc2)nnn1Cc1ccccc1 | 724 |
| 35.8 | – | Cc1c(C(=O)OC[C@@]2(O)OC[C@@H](O)[C@@H](O)[C@@H]2O)nnn1Cc1ccccc1 | 800 |
| 28.8 | – | Cc1c(C(=O)OC[C@H]2O[C@@H]3OC(C)(C)O[C@@H]3[C@H]3OC(C)(C)O[C@H]32)nnn1Cc1ccccc1 | 123 |
| 36.2 | – | Cc1c(C(=O)OC[C@H]2O[C@H](O)[C@H](O)[C@H]2OCc2ccccc2)nnn1Cc1ccccc1 | 596 |
| 3 | – | Cc1c(C(=O)O[C@H]2[C@H]3OC(C)(C)O[C@H]3O[C@@H]2[C@H]2COC(C)(C)O2)nnn1Cc1ccccc1 | 3530 |
| 33.2 | – | Cc1c(C(=O)OC[C@H]2O[C@@H](O)[C@H](O)[C@@H]2O)nnn1Cc1ccccc1 | 1170 |
